High-throughput results: PubChem, The Scripps Research Institute Molecular Screening Center
ABHD4 inh: inhibitors of mouse ABHD4; AID 720543; purified mABHD4, FP-Rh probe fluorescence polarization; inhibition, % at 8.92 µM; Q8VD66; hit rate 0.54% among 370,000;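 active means inhibition exceeding the mean over every tested compound plus 3 SD, cut at about 30% in these data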;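 further: 0% = plate median of compound wells and 100% = S159A mutant with DMSO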
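Doses – 8.92 µM, single dose · Material – wild-type mouse ABHD4 protein · Replication – single well per compound (singlicate) · Measure – percent inhibition of probe binding, normalized to plate controls · Schedule – 45 min compound pre-incubation plus 60 min probe step, 25 °C · Detection – fluorescence polarization with parallel and perpendicular emission, 525/598 nm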
PRMT1 inh: PRMT1 (human) inhibition, primary screen; recombinant PRMT1, activity-based probe fluorescence polarization; AID 652257; hit rate 1.3% among 370,000; Q99873; inhibition, % at 2.79 µM;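 active means inhibition above about 21% made by adding two undisclosed values, limit read from the data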
TCR CD3 inh: human TCR-CD3 binding inhibition. TAMRA-labeled TCR probe fluorescence, biochemical. inhibition, % at 9.4 µM. hit rate 0.37% among 360,000. AID 651800; in the data active means inhibition above about 19%;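 further: recombinant mutant TCR 2C K166C tagged with TAMRA read by polarization; 0% = receptor in buffer alone and 100% = receptor with positive control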
SIAE primary: inhibitors of human sialic acid acetylesterase SIAE. Q9HAT2. SIAE FP-Rh probe binding, fluorescence polarization. inhibition, % at 9.66 µM. hit rate 0.69% among 370,000;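 active means inhibition above a cutoff: mean of compounds within the control limits plus 3 SD of those, cut at about 17% in these data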;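 further: 0% = plate median of compound wells and 100% = probe without SIAE protein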
PAD4 inh: blocks human protein arginine deiminase 4 | Q9UM07 | recombinant PAD4, RCA probe fluorescence polarization | inhibition, % at 6.36 µM | hit rate 0.41% among 330,000;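 active means percent inhibition above a cutoff equal to the mean of all tested compounds plus 3 SD, cut at about 15% in these data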;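 further: 0% = PAD4 with RCA probe and DMSO and 100% = probe without PAD4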
HTRA1 inh: inhibitors of human serine peptidase HTRA1; Q92743; recombinant HTRA1, FP-rhodamine activity-based probe, fluorescence polarization; inhibition, % at 5.96 µM; hit rate 0.5% among 340,000; AID 504803; in the data active means inhibition above about 36%;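 further: 0% = enzyme with DMSO and 100% = wells lacking enzyme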
Target sequence (Q92743 whole entry, looked up): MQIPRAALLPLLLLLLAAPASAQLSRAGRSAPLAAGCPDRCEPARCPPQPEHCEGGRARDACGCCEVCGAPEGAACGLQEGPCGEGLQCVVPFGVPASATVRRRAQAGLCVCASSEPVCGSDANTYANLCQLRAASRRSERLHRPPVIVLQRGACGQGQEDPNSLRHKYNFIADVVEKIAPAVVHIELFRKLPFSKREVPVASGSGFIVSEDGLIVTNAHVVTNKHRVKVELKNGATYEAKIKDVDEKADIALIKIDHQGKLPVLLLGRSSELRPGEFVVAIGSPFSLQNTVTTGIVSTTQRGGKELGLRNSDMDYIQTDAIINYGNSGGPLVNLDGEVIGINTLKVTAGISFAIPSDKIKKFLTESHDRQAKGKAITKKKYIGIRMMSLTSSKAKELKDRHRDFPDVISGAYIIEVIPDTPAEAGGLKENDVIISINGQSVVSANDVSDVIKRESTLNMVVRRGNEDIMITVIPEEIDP
PRMT1 confirm: confirmation of human PRMT1 inhibitors. inhibition, % at 2.79 µM. recombinant His-PRMT1, activity-based probe fluorescence polarization. shares compounds with PRMT1 inh. AID 687036. hit rate 42% among 3,300;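 active means mean inhibition across replicates above the hit cutoff derived for the earlier primary screen, cut at about 22% in these data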
* marks the source's active call; other numbers are inactive results. Only some compounds are listed: those with a hit (about 2.9% of all), similar ones and a draw of the others.

Screening Cc1c(N)cc(N)cc1C(=O)O returned ABHD4 inh 27, PRMT1 inh 32*, TCR CD3 inh 7, SIAE primary 8, PAD4 inh -10, HTRA1 inh 3 and PRMT1 confirm 12.
O=C1CC(NCc2ccccc2)C(=O)N1c1ccc(F)cc1 (centres undefined) was read as ABHD4 inh -4, PRMT1 inh 13, TCR CD3 inh -7 and SIAE primary 1.
For CCOc1ccc(N2C(=O)CC(Sc3n[nH]c(-c4ccccc4)n3)C2=O)cc1 (centres undefined) the results were ABHD4 inh -1, PRMT1 inh 32*, TCR CD3 inh 1, SIAE primary 5, PAD4 inh 2, HTRA1 inh -6 and PRMT1 confirm 52*.
For CC(=O)Nc1ccc(SCCCC(=O)c2ccccc2)cc1 the results were ABHD4 inh -3, PRMT1 inh 35*, TCR CD3 inh 9, SIAE primary 1, PAD4 inh 4, HTRA1 inh -15 and PRMT1 confirm 39*.
For CC1=NN(c2ccc(N)cc2)C(=O)C1 the results were ABHD4 inh 11, PRMT1 inh 7, TCR CD3 inh 11, SIAE primary 10, PAD4 inh -5 and HTRA1 inh 8.
Screening O=C(Nc1c(-c2ccc(F)cc2)nc2ncccn12)C1CC1 returned ABHD4 inh 1, PRMT1 inh -1 and SIAE primary 2.
Screening CC(C)(C)c1cc(NCc2ccccn2)n2ncc(-c3ccc(Cl)cc3)c2n1 returned ABHD4 inh 1, PRMT1 inh 3, TCR CD3 inh -10, SIAE primary -1, PAD4 inh 0 and HTRA1 inh 3.
`COP1(=O)CCOCC[C@H](CC(C)C)NC(=O)[C@H](CC(C)C)N1` (some centres undefined) gave ABHD4 inh 0, PRMT1 inh 4 and SIAE primary 3.
Screening CC1=C(SCCC#N)S/C(=C2\SC(C)=C(SCCC#N)S2)S1 returned ABHD4 inh 14, PRMT1 inh 71*, TCR CD3 inh 2, SIAE primary 6, PAD4 inh 4, HTRA1 inh 8 and PRMT1 confirm 47*.
COC(=O)C1=C(C)NC(=S)NC1c1ccc(-c2cc(Cl)ccc2Cl)o1 (centres undefined) was read as ABHD4 inh -12, PRMT1 inh 70*, TCR CD3 inh -3, SIAE primary -9, PAD4 inh -1, HTRA1 inh -18 and PRMT1 confirm 19.
O=C(CSC1=NCCN1)Nc1cccc([N+](=O)[O-])c1 was read as ABHD4 inh 6, PRMT1 inh 34*, TCR CD3 inh 11, SIAE primary 3, PAD4 inh 6, HTRA1 inh 5 and PRMT1 confirm 16.
Screening COC(=O)C1CN(Cc2ccc(F)cc2)CCS(=O)(=O)N1Cc1cn(Cc2ccccc2)nn1 (centres undefined) returned ABHD4 inh 8, PRMT1 inh -1 and SIAE primary -2.
Screening O=C(CSc1nc2c(sc3ccccc32)c(=O)n1CCCN1CCCC1)NCc1ccco1 returned ABHD4 inh 3, PRMT1 inh 27*, TCR CD3 inh -1, SIAE primary -6, PAD4 inh -5, HTRA1 inh -4 and PRMT1 confirm 11.
CCCCCCn1c(-c2ccc(Cl)cc2Cl)csc1=Nc1ccccc1 was read as ABHD4 inh 4, PRMT1 inh -2 and SIAE primary -8.
For C[C@@H]1COc2cc(F)ccc2S(=O)(=O)N1C the results were ABHD4 inh 4, PRMT1 inh -1 and SIAE primary 0.
For COC(=O)[C@H]1C[C@@]2(N3CCCCC3)c3ccccc3N(C(=O)OC(C)(C)C)[C@H]2N1C(=O)OC(C)(C)C the results were ABHD4 inh -6, PRMT1 inh -2 and SIAE primary 2.
`Fc1ccc(Cn2ccc3ccc(-c4ccc5ccn(Cc6ccc(F)cc6F)c5c4)cc32)c(F)c1` gave ABHD4 inh 3, PRMT1 inh 1 and SIAE primary 1.
Screening C[C@@H]1COc2cc(Br)ccc2S(=O)(=O)N1Cc1cn(Cc2ccc(Cl)cc2)nn1 returned ABHD4 inh 3, PRMT1 inh -2 and SIAE primary 5.
For COC(=O)/C=C/S(=O)(=O)c1ccc(NC(C)=O)cc1 the results were ABHD4 inh -1, PRMT1 inh 73*, TCR CD3 inh -1, SIAE primary 4, PAD4 inh -3, HTRA1 inh 1 and PRMT1 confirm 29*.
For O=C(CCc1ccccc1-c1ccccc1CCNC(=O)c1ccccc1)NCc1ccccc1 the results were ABHD4 inh -1, PRMT1 inh 2 and SIAE primary 2.
For Cc1ccc(NC(=O)OC2CC3CC2[C@H]2CCCCN2[C@H]3C)cc1 (some centres undefined) the results were ABHD4 inh 2, PRMT1 inh -3 and SIAE primary 8.
Screening C=CCSC1=C(C#N)C(c2ccccc2Cl)CC(=O)N1 (centres undefined) returned ABHD4 inh -5, PRMT1 inh 46*, TCR CD3 inh 1, SIAE primary -3, PAD4 inh 3, HTRA1 inh 9 and PRMT1 confirm 13.
CCCCNc1c([N+](=O)[O-])cc(C(=O)O)cc1[N+](=O)[O-] was read as ABHD4 inh 0, PRMT1 inh 4, TCR CD3 inh -4, SIAE primary 3, PAD4 inh -3 and HTRA1 inh -3.
`O=C(NCCc1c[nH]c2ccccc12)OCc1cn(Cc2cccc(C(F)(F)F)c2)nn1` gave ABHD4 inh -4, PRMT1 inh -2 and SIAE primary -3.
CC(=O)Nc1ccc2c(c1)Cc1cc(N3C(=O)C=CC3=O)ccc1-2 was read as ABHD4 inh -8, PRMT1 inh 91*, TCR CD3 inh -1, SIAE primary -14, HTRA1 inh -31 and PRMT1 confirm 95*.
NCCS was read as ABHD4 inh -1, PRMT1 inh 42*, TCR CD3 inh -1, SIAE primary 3, PAD4 inh -2, HTRA1 inh 3 and PRMT1 confirm 32*.
Screening CSC1=NSC2=NC(=O)/C(=C\c3coc4ccccc4c3=O)C(=N)N12 returned ABHD4 inh -16, PRMT1 inh 31*, TCR CD3 inh 2, SIAE primary -34, PAD4 inh -10, HTRA1 inh -14 and PRMT1 confirm 72*.
